# Reference: ChEMBL document CHEMBL1629690, “Development of hexadecyloxypropyl tenofovir (CMX157) for treatment of infection caused by wild-type and nucleoside/nucleotide-resistant HIV” (Antimicrob Agents Chemother, 2010)
# Legend:
# [1] = Cytotoxicity against human dendritic cells after 24 hrs by XTT assay; assay type: cell-based
# Summary of the method: (§1)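 Six-concentration growth-inhibition test: 10 to 0.032 μM for the prodrug and TDF, up to 100 μM for TFV, with Triton X-100 run in parallel. Cell lines were split 1:2 the day before and seeded at 5 × 10^3 to 2 × 10^4 cells/well, with adherent lines left overnight. Dendritic cells were derived with GM-CSF/IL-4 for 7 days, then LPS 10 ng/ml for 2 days. Viability was read by XTT.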
# PBMC [2] = test: Cellular uptake in PHA/IL-2-stimulated human PBMC at 10 uM assessed as TFV-diphosphate after 24 hrs by MS/MS analysis; assay type: ADME, cell-based
# Summary of the method: (§2)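 PHA-stimulated (4 μg/ml PHA, 48 to 72 h; 20 U/ml rhIL-2) human PBMCs at 2 × 10^6 cells/ml in RPMI 1640 with 15% FBS, given tenofovir or prodrug (final 0.01 to 10 μM) for 24 h at 37°C. Cells washed three times in cold 0.9% NaCl, counted, and 1 × 10^7 cell aliquots pelleted. TFV, TFV-MP and TFV-PP were separated by ion-pairing reverse-phase LC and detected by positive-ion electrospray MS. Output is pmol per 10^6 cells.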
# PBMC [3] = test: Cellular uptake in human PBMC at 10 uM assessed as TFV-diphosphate after 24 hrs by MS/MS analysis; assay type: ADME, cell-based
# Summary of the method: (§3)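 Human PBMCs, unstimulated or PHA/IL-2-stimulated, at 2 × 10^6 cells/ml in RPMI 1640 with 15% FBS, exposed 24 h at 37°C to final 0.01, 0.1, 1.0 or 10 μM of the prodrug, or 1.0 or 10 μM tenofovir. After cold saline washes the cells were counted and 1 × 10^7-cell pellets made. TFV, TFV-MP and TFV-PP were measured by ion-pairing LC with positive-ion electrospray MS as pmol/10^6 cells.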
# [4] = Cytotoxicity against human HuH7 cells after 24 hrs by XTT assay; assay type: cell-based; details: huh-7, 24 h; summary of the method: as §1
# HeLa = test: Cytotoxicity against human HeLa cells after 24 hrs by XTT assay; assay type: cell-based; summary of the method: as §1
# PBMC [5] = test: Cellular uptake in human PBMC at 1 uM assessed as TFV-diphosphate level after 24 hrs by MS/MS analysis; assay type: ADME, cell-based; summary of the method: as §3
# [6] = test system: Human immunodeficiency virus 1; test: Antiviral activity against HIV1 NL 4-3 expressing wild type reverse transcriptase infected in human PBMC by ELISA; assay type: functional, organism-based; details: Human immunodeficiency virus 1, NL 4-3
# Summary of the method: (§4)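 Fresh donor PBMCs, HIV- and HBV-seronegative, were stimulated with 4 μg/ml PHA for 48 to 72 h and kept on 20 U/ml rhIL-2. Cells pooled from at least two donors were seeded at 5 × 10^4 per well and infected at MOI ~0.1. Nine compound concentrations were run in triplicate wells for 7 days.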
# PBMC [7] = test: Cellular uptake in PHA/IL-2-stimulated human PBMC at 1 uM assessed as TFV-diphosphate level after 24 hrs by MS/MS analysis; assay type: ADME, cell-based; summary of the method: as §2
# [8] = Cytotoxicity against human ME180 cells after 24 hrs by XTT assay; assay type: cell-based; details: me-180, 24 h; summary of the method: as §1
# [9] = test system: Human immunodeficiency virus 1; test: Antiviral activity against HIV1 71361-1 harboring reverse transcriptase 65R mutant gene infected in human PBMC by ELISA; assay type: functional, organism-based; details: Human immunodeficiency virus 1, 71361-1
# Summary of the method: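 Fresh PBMCs pooled from at least two HIV- and HBV-seronegative donors, stimulated with PHA 4 μg/ml for 48–72 h and kept in rhIL-2 20 U/ml. Seeded at 5 × 10^4 cells/well and infected with RT-mutant HIV-1 clones at MOI ~0.1. Nine compound concentrations, triplicate wells, 7-day incubation. EC50 reported as mean ± SD of one to three independent experiments.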
# PBMC [10] = test: Cytotoxicity against PHA/IL-2-stimulated human PBMC after 24 hrs by XTT assay; assay type: cell-based; summary of the method: as §1
# [11] = test system: Human immunodeficiency virus 1; test: Antiviral activity against HIV1 subtype G isolate JV1083 infected in human PBMC after 48 to 72 hrs by MTS assay; details: Human immunodeficiency virus 1, isolate JV1083
# [12] = test system: Human immunodeficiency virus 1; test: Antiviral activity against HIV1 subtype D isolate 92UG046 infected in human PBMC after 48 to 72 hrs by MTS assay; assay type: functional, organism-based; details: Human immunodeficiency virus 1, isolate 92UG046; summary of the method: as §4
# [13] = test system: Human immunodeficiency virus 1; test: Antiviral activity against HIV1 subtype F isolate 93BR029 infected in human PBMC after 48 to 72 hrs by MTS assay; assay type: functional, organism-based; details: Human immunodeficiency virus 1, isolate 93BR029; summary of the method: as §4
# [14] = test system: Human immunodeficiency virus 2; test: Antiviral activity against HIV2 isolate CDC310319 infected in human PBMC after 48 to 72 hrs by MTS assay; assay type: functional, organism-based; details: Human immunodeficiency virus 2, isolate CDC310319; summary of the method: as §4
# [15] = test system: Human immunodeficiency virus 1; test: Antiviral activity against HIV1 subtype B isolate ADA infected in human MDM […] by MTS assay; assay type: functional, organism-based; details: Human immunodeficiency virus 1, isolate ADA
# [16] = test system: Human immunodeficiency virus 1; test: Antiviral activity against HIV1 subtype A isolate 92UG029 infected in human PBMC after 48 to 72 hrs by MTS assay; assay type: functional, organism-based; details: Human immunodeficiency virus 1, isolate 92UG029; summary of the method: as §4
# [17] = test system: Human immunodeficiency virus 1; test: Antiviral activity against HIV1 subtype B isolate 92TH026 infected in human PBMC after 48 to 72 hrs by MTS assay; assay type: functional, organism-based; details: Human immunodeficiency virus 1, isolate 92TH026; summary of the method: as §4
# [18] = test system: Human immunodeficiency virus 1; test: Antiviral activity against HIV1 subtype A isolate 92UG037 infected in human MDM […] by MTS assay; assay type: functional, organism-based; details: Human immunodeficiency virus 1, isolate 92UG037
# [19] = test system: Human immunodeficiency virus 1; test: Antiviral activity against HIV1 subtype G isolate G3 infected in human PBMC after 48 to 72 hrs by MTS assay; assay type: functional, organism-based; details: Human immunodeficiency virus 1, isolate G3; summary of the method: as §4
# [20] = test system: Human immunodeficiency virus 2; test: Antiviral activity against HIV2 isolate CBL-20 infected in human PBMC after 48 to 72 hrs by MTS assay; assay type: functional, organism-based; details: Human immunodeficiency virus 2, isolate CBL-20; summary of the method: as §4
# [21] = test system: Human immunodeficiency virus 1; test: Antiviral activity against HIV1 subtype D isolate 92UG001 infected in human PBMC after 48 to 72 hrs by MTS assay; assay type: functional, organism-based; details: Human immunodeficiency virus 1, isolate 92UG001; summary of the method: as §4
# [22] = test system: Human immunodeficiency virus 2; test: Antiviral activity against HIV2 isolate CDC310342 infected in human PBMC after 48 to 72 hrs by MTS assay; assay type: functional, organism-based; details: Human immunodeficiency virus 2, isolate CDC310342; summary of the method: as §4
# [23] = test system: Human immunodeficiency virus 1; test: Antiviral activity against HIV1 subtype E isolate CMU06 infected in human PBMC after 48 to 72 hrs by MTS assay; assay type: functional, organism-based; details: Human immunodeficiency virus 1, isolate CMU06; summary of the method: as §4
# [24] = test system: Human immunodeficiency virus 1; test: Antiviral activity against HIV1 subtype A isolate 92UG037 infected in human PBMC after 48 to 72 hrs by MTS assay; assay type: functional, organism-based; details: Human immunodeficiency virus 1, isolate 92UG037; summary of the method: as §4
# PBMC [25] = test: Cytotoxicity against human PBMC up to 1000 nM by MTS assay; assay type: cell-based
# [26] = test system: Human immunodeficiency virus 1; test: Antiviral activity against HIV1 subtype C isolate 92BR025 infected in human PBMC after 48 to 72 hrs by MTS assay; assay type: functional, organism-based; details: Human immunodeficiency virus 1, isolate 92BR025; summary of the method: as §4
# [27] = Cytotoxicity against human MDM up to 1000 nM by MTS assay; assay type: cell-based
# [28] = test system: Human immunodeficiency virus 1; test: Antiviral activity against HIV1 subtype E isolate 93TH073 infected in human PBMC after 48 to 72 hrs by MTS assay; assay type: functional, organism-based; details: Human immunodeficiency virus 1, isolate 93TH073; summary of the method: as §4
SMILES,Activity [1],Drug uptake (PBMC [2]),Drug uptake (PBMC [3]),Activity [4],Activity (HeLa),Drug uptake (PBMC [5]),EC50 [6],Drug uptake (PBMC [7]),Activity [8],EC50 [9],Activity (PBMC [10]),EC50 [11],EC50 [12],EC50 [13],EC50 [14],EC50 [15],EC50 [16],EC50 [17],EC50 [18],EC50 [19],also measured
C[C@H](Cn1cnc2c(N)ncnc21)OCP(=O)(O)O [TENOFOVIR ANHYDROUS],Non-toxic,0.22 pmol/10^6 cells,0.15 pmol/10^6 cells,Non-toxic,Non-toxic,0.05 pmol/10^6 cells,300 nM,0.05 pmol/10^6 cells,Non-toxic,> 8000 nM,Non-toxic,,,,,,,,,,
CCCCCCCCCCCCCCCCOCCCOP(=O)(O)CO[C@H](C)Cn1cnc2c(N)ncnc21 [TENOFOVIR EXALIDEX],Non-toxic,5.5 pmol/10^6 cells,1.1 pmol/10^6 cells,Non-toxic,Non-toxic,0.22 pmol/10^6 cells,1.5 nM,1.7 pmol/10^6 cells,Non-toxic,13 nM,Non-toxic,2.2 nM,2.1 nM,2.7 nM,3.5 nM,3.1 nM,3.3 nM,1.5 nM,1.3 nM,2.2 nM,EC50 [20]: 3.5 nM; EC50 [21]: 2.1 nM; EC50 [22]: 3.5 nM; EC50 [23]: 2.3 nM; EC50 [24]: 3.3 nM; Activity (PBMC [25]): Non-toxic; EC50 [26]: 2.8 nM; Activity [27]: Non-toxic; EC50 [28]: 2.3 nM
Cc1cn([C@H]2C[C@H](N=[N+]=[N-])[C@@H](CO)O2)c(=O)[nH]c1=O [ZIDOVUDINE],,,,,,,0.53 nM,,,2.7 nM,,4.7 nM,6.3 nM,9.6 nM,9.3 nM,2.7 nM,14 nM,2 nM,1.3 nM,4.7 nM,EC50 [20]: 9.3 nM; EC50 [21]: 6.3 nM; EC50 [22]: 9.3 nM; EC50 [23]: 5.5 nM; EC50 [24]: 14 nM; Activity (PBMC [25]): Non-toxic; EC50 [26]: 4.9 nM; Activity [27]: Non-toxic; EC50 [28]: 5.5 nM
